CSN deneddyl inh = blocks human CSN-mediated cullin deneddylation. 360,000 compounds, 0.38% hits. inhibition, % at 12.5 µM. Q92905. Purified CSN, SCF-Nedd8-OG deneddylation, fluorescence polarization;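 active = pattern-corrected inhibition above about 35%, with an unprinted fluorescence ratio check between 0.5 and 1.5, limit read from the data, passing the limit was not always enough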
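Material: human Csn5 produced in HEK293T cells; Input: enzyme 0.24 nM; Reagent: SCFSkp2-Nedd8OG substrate at 10 nM final; Dosing: 12.5 µM compound; Incubation: 90 min reaction at room temperature; Detection: fluorescence polarization of the substrate; Evaluation: % inhibition of substrate cleavage by Csn5; Control set: substrate-only high control, full reaction low control.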
MT1-MMP act inh = inhibitors of human MT1-MMP activation. HT1080 RFP-PRO-GFP cells, GFP/RFP ratio fluorescence, overnight; percent of plate control window, DMSO zero. GFP/RFP ratio change, % at 20 µM. 360,000 compounds, 0.061% hits;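 active = GFP/RFP ratio change of at least 30% with cell ATP level not reduced by more than half and red fluorescence within 50% of control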
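Assay system: RFP-PRO-GFP reporter HT1080 cells; read-out basis: GFP/RFP fluorescence ratio; benchmarks: DMSO wells and RFP-L50D-GFP cells; doses: 20 µM single dose, 1% DMSO; schedule: overnight cell settling, then overnight compound exposure, 37 °C, 5% CO2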
Rpn11 block = blocks the human proteasome subunit Rpn11 | O00487 | human 26S proteasome, Ub4-pepOG fluorescence polarization; 20S core pre-blocked with epoxomicin | inhibition, % at 20 µM | 360,000 compounds, 0.59% hits | AID 588493;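 active = inhibition at 20 µM, scaled to each plate's controls, above about 33%, limit read from the data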
Target sequence (O00487 whole entry, looked up): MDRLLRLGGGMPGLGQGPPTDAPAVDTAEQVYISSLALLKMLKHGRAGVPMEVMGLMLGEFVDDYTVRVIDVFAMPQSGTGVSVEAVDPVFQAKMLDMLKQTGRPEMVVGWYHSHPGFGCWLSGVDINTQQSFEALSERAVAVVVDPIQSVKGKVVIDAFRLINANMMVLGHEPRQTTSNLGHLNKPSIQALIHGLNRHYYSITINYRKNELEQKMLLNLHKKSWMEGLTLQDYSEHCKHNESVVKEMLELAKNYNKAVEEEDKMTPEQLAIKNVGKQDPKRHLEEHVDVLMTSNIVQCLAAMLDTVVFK
SKN-1 block = C. elegans SKN-1 inhibition; C. elegans VP596 Pgst-4::GFP/RFP ratio, acrylamide-induced, 24 h; 360,000 compounds, 0.49% hits; AID 624304; inhibition, % at 21.8 µM;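 active = interference check ratio from 0.5 to 1.5 plus GFP to RFP signal ratio inhibition reaching or exceeding a fixed threshold, cut at about 30% in these data, passing the limit was not always enough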
DNMT1 inh = DNMT1 (human) enzyme inhibition; P26358; DNMT1 molecular beacon, Hinp1I cleavage, fluorescence; inhibition (reported as % activation of signal), % at 10 µM; 360,000 compounds, 0.83% hits
SUMO1-SIM PPI = modulators of human SUMO1-mediated protein-protein interactions | P63165 | SUMO1 binding to a labelled peptide, TR-FRET, 1 h | inhibition, % at 20 µM | 360,000 compounds, 0.33% hits | AID 602429; in the data active = inhibition above about 37%
Target sequence (P63165 whole entry, looked up): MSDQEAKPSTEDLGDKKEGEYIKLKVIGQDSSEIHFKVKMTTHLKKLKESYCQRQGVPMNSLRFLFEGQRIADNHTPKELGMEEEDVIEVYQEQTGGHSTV
Rpn11 confirm = Rpn11 inhibition confirmation, single concentration. purified human 26S proteasome, Ub4-pepOG fluorescence polarization; proteasome pretreated with epoxomicin. shares compounds with Rpn11 block. 1,900 compounds, 29% hits. inhibition, % at 20 µM; in the data active = inhibition above about 40%
MMP-2 counter-1 = MMP-2 (human) inhibition counter-screen; inhibition, % at 20 µM; shares compounds with Rpn11 block; 1,900 compounds, 4% hits; AID 602330; recombinant MMP-2, FRET peptide cleavage fluorescence; in the data active = inhibition above about 40%;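 also: human MMP-2 activated beforehand with APMA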
Thrombin inh = thrombin (bovine) inhibition counter-screen; shares compounds with Rpn11 block; 1,900 compounds, 13% hits; bovine thrombin cleavage of Ub4-pepOG, fluorescence polarization; inhibition, % at 20 µM;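 active = mean inhibition at least 40% at 20 µM, or signal 3 deviations below plate average, so some actives read negative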
CSN5 deneddyl = Csn5 (human) deneddylation inhibition, single-concentration validation | shares compounds with CSN deneddyl inh | Csn5 deneddylation of SCF-Nedd8OG, fluorescence polarization, 90 min | inhibition, % at 16.6 µM | 540 compounds, 62% hits
MMP-2 counter-2 = blocks human MMP-2 in a CSN deneddylation counter-screen; shares compounds with CSN deneddyl inh; recombinant MMP-2, FRET substrate fluorescence, 60 min; inhibition, % at 16.6 µM; 540 compounds, 33% hits;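 active = corrected plate-normalized z-score of 5 or more, or -5 or less, or inhibition of 15% or more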
Thrombin counter = thrombin (bovine) inhibition, counter-screen for CSN hits. shares compounds with CSN deneddyl inh. bovine thrombin cleavage of Ub4-pepOG, fluorescence polarization. inhibition, % at 16.6 µM. 540 compounds, 49% hits;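 active = inhibition at or above a set limit, with a fluorescence interference ratio between 0.5 and a set maximum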
Hits are given with their value; . = inactive; / = not tested or not shown. This is a sample that favours compounds with a hit; in the whole collection about 2.3% have one here. Rule as the data show it, unless noted: active = inhibition above about 50%; inactive = the rest.

SMILES	CSN deneddyl inh	MT1-MMP act inh	Rpn11 block	SKN-1 block	DNMT1 inh	SUMO1-SIM PPI	Rpn11 confirm	MMP-2 counter-1	Thrombin inh	CSN5 deneddyl	MMP-2 counter-2	Thrombin counter
Cc1c2cc[n+](CCN3CCCCC3)cc2c(C)c2c1[nH]c1ccc(O)cc12	100.1	.	89.8	.	.	91.9	68.8	41.8	.	.	93.1	40.1
COc1cc(C)c2c(c1C=O)Oc1c(c(C)c(O)c3c1C(O)OC3=O)OC2=O (stereo not drawn)	38	.	41	.	.	78	.	.	.	.	.	.
O=C(C[C@H]1CC[C@H](NC(=O)Nc2ccccc2F)[C@@H](CO)O1)NCc1ccc(-c2ccccc2)cc1	.	.	/	.	/	.	/	/	/	/	/	/
O=C(N/N=C/c1ccncc1)c1cccc(S(=O)(=O)Nc2ccc(Cl)cc2)c1	72	.	106	.	.	79	139	46	.	/	35	.
Cc1c(-c2ccccc2)n[nH]c1C(=O)NN	.	.	.	.	.	.	/	/	/	/	/	/
COc1cc([N+](=O)[O-])cc(/C=C2/SC(=S)N(Cc3ccccc3)C2=O)c1O	39.5	.	60.8	52.2	.	64.5	64.1	55.0	.	/	.	43.6
CCN(CC)CCOC(=O)c1ccc(N/C=C(/C#N)c2nc(-c3ccc(OC)c(OC)c3)cs2)cc1	126	.	95	.	.	.	70	.	57	.	-42	.
CCCCCn1c(NC(=O)c2ccco2)c(S(=O)(=O)c2ccc(C)cc2)c2nc3ccccc3nc21	.	.	.	.	.	.	/	/	/	/	/	/
COc1cc(/C=C2/CCC/C(=C\c3cc(O)c(OC)c(Cl)c3)C2=O)cc(Cl)c1O	.	.	64	.	.	.	.	47	.	/	/	/
O=c1cc(CN2CCN(c3ccc(Cl)c(Cl)c3)CC2)c2c(ccc3ccccc32)o1	.	.	.	.	.	.	/	/	/	/	/	/
CN(C)c1ccc(/C=C/C=C2/SC(=S)N(c3ccccc3)C2=O)cc1	38	.	70	.	.	.	49	.	.	67	.	35
O=C(Cc1cccs1)Nc1cccc(-c2nnc(-c3ccco3)o2)c1	.	.	.	.	.	.	/	/	/	/	/	/
O=C(NCc1cccc(C(F)(F)F)c1)c1ccc2sc([C@H]3C[C@H](O)[C@@H](CO)O3)nc2c1	.	.	.	.	.	.	/	/	/	/	/	/
COc1cccc(-c2cnc(C(O)c3ccc(C(C)(C)C)cc3)[nH]2)c1 (stereo not drawn)	.	.	.	.	.	.	/	/	/	/	/	/
CCOC(=O)C1(C)CCCCCN1C(=O)/C=C/c1ccccc1 (stereo not drawn)	.	.	.	.	.	.	/	/	/	/	/	/
CC(=O)Oc1ccccc1Cn1c(C)c(C(=O)NCc2cccc([N+](=O)[O-])c2)sc1=O	.	.	.	.	.	.	/	/	/	/	/	/
O=Cc1cn(-c2ccccc2)nc1-c1cc2cc(O)ccc2oc1=O	84.3	.	110.9	.	.	43.7	41.8	.	.	.	.	.
